Screening results from PubChem.
An excerpt weighted towards active compounds, which were near 1.3% of everything screened.
procasp7 counter = counter-screen for procaspase-3 activators: activators of human procaspase-7; P55210; hit rate 0.093% among 330,000; activation, % at 8.5 µM; AID 463210; recombinant procaspase-7, Ac-DEVD-pNA absorbance 405 nm; D23A/D198A/D206A triple mutant, cannot self-cleave; scale: DMSO 0, 5 µM enzyme 100;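 active means percent activation above the screen-wide mean plus 3 SD, cut at about 25% in these data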
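Assay system – Uncleavable procaspase-7 mutant enzyme · Quantity – 2 µM procaspase-7 mutant as dispensed · Times – 1 h preincubation, 2 h reaction · Dosing – single nominal 8.5 µM compound dose, 0.8% DMSO final · Buffer or medium – Zinc-free 50 mM HEPES buffer, pH 7.4, with NaCl and Triton X-100 · Detection – Epi-absorbance of released pNA at 405 nm, two timepoints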
CHT allo act = allosteric activators of human choline transporter CHT; B-score at 10 µM; hit rate 0.49% among 310,000; CHT-expressing cells, membrane potential dye, choline EC20; hits give high values; LV-AA mutant CHT in HEK293 cells; Q9GZV3;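 active means initial fluorescence not abnormally high and integrated response B-score, plate-corrected, over 3 SD above library mean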
Target sequence (Q9GZV3 whole entry, looked up): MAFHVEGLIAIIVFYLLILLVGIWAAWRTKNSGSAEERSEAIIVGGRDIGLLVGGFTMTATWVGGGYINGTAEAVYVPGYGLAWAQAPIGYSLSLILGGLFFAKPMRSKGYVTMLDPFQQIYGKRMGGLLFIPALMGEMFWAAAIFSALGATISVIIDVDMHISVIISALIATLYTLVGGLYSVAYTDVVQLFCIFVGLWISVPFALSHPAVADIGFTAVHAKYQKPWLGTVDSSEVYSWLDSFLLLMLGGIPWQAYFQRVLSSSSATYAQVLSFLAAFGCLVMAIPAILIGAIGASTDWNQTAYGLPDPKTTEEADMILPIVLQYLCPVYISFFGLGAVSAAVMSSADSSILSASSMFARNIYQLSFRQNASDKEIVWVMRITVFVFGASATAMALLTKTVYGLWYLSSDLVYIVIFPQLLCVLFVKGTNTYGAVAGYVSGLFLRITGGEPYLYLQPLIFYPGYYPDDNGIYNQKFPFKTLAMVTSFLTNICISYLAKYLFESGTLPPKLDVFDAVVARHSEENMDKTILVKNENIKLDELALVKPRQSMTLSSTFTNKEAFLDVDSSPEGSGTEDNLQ
CHT inh = inhibitors of human choline transporter CHT; CHT-expressing cells, membrane potential dye, choline response; hits give low values; B-score at 10 µM; hit rate 0.86% among 310,000; AID 488975;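 active means B-score over 3 SD under the library average, and starting fluorescence ratio not unusually high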;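 further: choline stimulus applied at its EC90 after an EC20 pre-addition; B-score computed on integrated fluorescence ratio after choline addition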
proCasp3 act = activators of human procaspase-3. P42574. recombinant procaspase-3 D3A, Ac-DEVD-pNA absorbance 405 nm. activation, % at 8.5 µM. hit rate 0.11% among 330,000. AID 463141;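 active means activation above the mean of all tested compounds plus 3 SD, cut at about 21% in these data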;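 further: 0% = DMSO alone and 100% = DMSO wells spiked with extra 5 µM PC-3 D3A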
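material = Procaspase-3 D3A mutant | probe or stimulus = Ac-DEVD-pNA | compound = single dose, 8.5 µM nominal compound, 0.8% DMSO | timing = 1 h preincubation, 2 h reaction | measured by = 405 nm absorbance of p-nitroaniline, reads at 0 and 120 min | benchmarks = DMSO-only low control, 5 µM PC-3 D3A high control | repeats = singlicate, each compound tested once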
CHT block conf = confirmation of human choline transporter CHT inhibitors | shares compounds with CHT inh | CHT-expressing cells, choline membrane potential dye; LV-to-AA substituted CHT, HEK293 cells | CHT activity remaining % of control (hits give low values), % at 10 µM | hit rate 70% among 2,400 | AID 493221;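 active means choline transporter activity left, mean of duplicates at 10 µM, below buffer-only control mean minus 3 SD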;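 further: depolarization triggered by choline at its EC90 following an EC20 pre-addition; 0% = hemicholinium-3 full block and 100% = buffer-only control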
HEK293 MPD ctr = activity in parental HEK293 cells lacking CHT; membrane potential dye, choline response; active = decrease or increase beyond buffer ±3SD; AID 493222; hit rate 4% among 2,400; membrane potential ratio readout (active if shifted either direction beyond buffer ±3SD; no single direction) at 10 µM; shares compounds with CHT inh;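 further: parental cells lack the transporter so any hit is non-specific; ratio is peak minus trough fluorescence over baseline after EC90 choline challenge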
Numbers without * were called inactive; i = inactive; . = not tested or not shown.

SMILES	procasp7 counter	CHT allo act	CHT inh	proCasp3 act	CHT block conf	HEK293 MPD ctr
Fc1cccc(Cc2noc(CN3CCC(c4ccncc4)CC3)n2)c1	6	i	-5.6*	8	30%*	i
O=C(Nc1nc(-c2ccccc2)cs1)c1ccccc1NS(=O)(=O)c1ccc(F)cc1	1	i	-8*	0	42%*	i
O=C(Nc1cc(C(F)(F)F)ccc1N1CCOCC1)c1ccc[n+]([O-])c1	14	i	i	0	.	.
CCOC(=O)c1cccc(Nc2ncnc3ccccc23)c1	-4	i	-8.2*	2	25%*	i
CCc1nn(C(C)C(=O)NCCc2ccccc2)c(=O)c2cc3occc3n12 (stereo unspecified)	-4	i	-5.7*	2	i	i
COc1ccc(-c2nnc(SCc3csc(N)n3)n2C)cc1	2	i	i	-1	.	.
CCSc1nc(O)cc(=O)n1-c1ccc(OC)cc1	4	i	i	6	.	.
CC(C)N1CCN(Cc2ccncc2)CC1CCO (stereo unspecified)	-2	i	i	6	.	.
CC[C@]1(C(=O)OC)[C@H]2C(=O)N(C)C(=O)[C@H]2[C@H]2CN(C)C(=NC3CCCCC3)N21	0	.	.	4	.	.
CCn1c(SCC(=O)Nc2ccc(C)cc2)nc2sc3c(c2c1=O)CCN(C)C3	-8	i	i	0	.	.
CC(C)N(Cc1ccccc1)C(=O)C1CCCN(c2ncnc3c2nc2n3CCCCC2)C1 (stereo unspecified)	-6	i	i	8	.	.
C=CCNC(=S)NNC(=O)c1ccccc1OCC	0	i	i	11	.	.
CCN1CCN(c2ncnc3scc(-c4ccc(OC)cc4)c23)CC1	5	i	-5.3*	-4	51%*	i
O=C(NNC(=S)Nc1ccccc1)NNC(=S)Nc1ccccc1	-22	i	i	-12	.	.
COc1ccc(NC(=O)CN(C)C(=O)Cc2ccc3c(c2)CCC3)cc1	5	i	i	11	.	.
CCc1cc(CC)c(/C=N/NC(N)=O)c(CC)c1/C=N/NC(N)=O	-10	i	-9.3*	2	19%*	i
CC(C)CC(NC(=O)/C(=C/c1ccco1)NC(=O)c1ccc(Br)o1)C(=O)O (stereo unspecified)	3	i	i	-8	.	.
O=c1c(O)c(-c2cccs2)oc2ccc(Cl)cc12	17	i	i	5	.	.
Cc1cccc(N2CCN(C(=O)c3ccc(CNc4c(N5CCC(C)CC5)c(=O)c4=O)cc3)CC2C)c1 (stereo unspecified)	-3	i	-5.4*	0	70%*	i
Cc1ccc(C(=O)Oc2ccccc2C(=O)N2CCOCC2)cc1	4	i	i	0	.	.
CCCCC(Br)C(=O)Nc1ccc(S(=O)(=O)Nc2cc(C)nc(C)n2)cc1 (stereo unspecified)	5	i	-5.8*	2	15%*	i
O=C(COc1ccccc1)N=C1SC2CS(=O)(=O)CC2N1Cc1ccccc1 (stereo unspecified)	5	i	i	0	.	.
C/C(CC(=O)Nc1ccccc1F)=N\NC(=O)Cc1ccc(Cl)cc1	0	i	i	6	.	.
Cc1cnc(C(=O)OCc2nc3ccsc3c(=O)[nH]2)cn1	5	.	.	2	.	.
CCN(CC)c1nc(N2CCN(CCO)CC2)nc2ccccc12	-1	i	i	-8	.	.
SMILES	procasp7 counter	CHT allo act	CHT inh	proCasp3 act	CHT block conf	HEK293 MPD ctr
CCCc1cc(=O)oc2cc(C)cc(OC(C)C(=O)NCCCN3CCOCC3)c12 (stereo unspecified)	9	i	i	5	.	.
Cc1cccc(-n2cc(CN3CCN(Cc4nccn4C)CC3)c(-c3cccc(F)c3)n2)c1	0	i	-9.7*	7	20%*	i
O=[N+]([O-])c1ccc(Sc2ncc3ccccn23)nc1	-1	i	-13*	-2	7.7%*	i
CC(C)(C)N/N=C/c1cc(Cl)cc([N+](=O)[O-])c1O	2	i	-5.8*	-2	59%*	i
N#C/C(=C(/O)c1ccccc1F)c1nc2cc(C(F)(F)F)ccc2s1	5	i	-5.5*	0	48%*	i
CC1CN(c2nc3ccccc3nc2NS(=O)(=O)c2ccccc2)CC(C)O1 (stereo unspecified)	9	.	.	2	.	.
Cc1nn(C)cc1/C=N/NC(=O)c1ccc2c(c1)OCO2	8	i	i	1	.	.
COC(=O)c1ccc(/C(O)=C(\C#N)c2nc3ccccc3s2)cc1	-8	i	-6.5*	-5	i	i
Cc1cc(S(=O)(=O)NCc2ccncc2)c(C)cc1Br	5	i	-5*	-5	67%*	i
CCn1c(SCc2nc(-c3ccccc3)no2)nnc1-c1ccco1	0	i	-5.2*	3	55%*	i
O=C(CSc1cccc(C(F)(F)F)c1)NCc1ccccc1	0	i	-5.8*	2	i	i
Nc1ncnc2c1ncn2[C@@H]1O[C@H](CO)[C@@H](O)[C@H]1O	-2	i	-6*	-2	30%*	i
CCOC(=O)c1c(NC(=O)C2C3C=CC(C3)C2C(=O)O)sc2c1CCC(CC)C2 (stereo unspecified)	1	i	-5*	-3	27%*	i
CC1CCCC(C)N1CCCNC(=O)CN1C(=O)c2cccnc2Oc2ccc(Cl)cc21 (stereo unspecified)	6	i	-7.1*	6	19%*	i
CCn1cc(C(=O)NCCCN2CCCC(C)C2)c(=O)c2cc(S(=O)(=O)N3CCc4ccccc4C3)ccc21 (stereo unspecified)	-1	i	-16*	-2	20%*	3.6*
CCOC(=O)c1c(NC(=O)CSc2nnc(-c3ccccc3)n2CC)sc(C(C)=O)c1C	-11	i	-5.3*	7	i	i
CN1CCN(CCCNC(=S)Nc2ccc(F)c(Cl)c2)CC1	9	i	i	6	.	.
N#CC(c1ccccc1)c1ccc2c(C(F)(F)F)cc(C(F)(F)F)nc2n1 (stereo unspecified)	3	i	-5.5*	-10	i	i
COc1ccc(NC(=O)CN(C)C(=O)c2ccc(NS(=O)(=O)c3ccc4[nH]c(=O)[nH]c4c3)cc2)cc1	0	i	i	14	.	.
O=C(NC1CC1)c1cc2cc3ccccc3nc2s1	-5	i	i	5	.	.
CCC(=O)Nc1cc2nn(-c3ccc(OC)cc3)nc2cc1C	6	i	-6.6*	-8	i	i
